Test results: article PMC10392308 (Journal of Enzyme Inhibition and Medicinal Chemistry, 2023)
Converted amounts (≈) assume the structure as drawn.

How the values were obtained:
zebrafish larvae = assay: Zebrafish adult fish; type: in vivo; conditions: for Concentrations causing acute toxicity in zebrafish larvae: in vivo
Procedure, shortened: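 Normally developed larvae at 3 dpf were placed in 24-well plates, six per well, and exposed to test compound at 0.1, 0.2, 0.3, 0.4 and 0.5 μM. Mortality was recorded at 24 h and 72 h.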

tumour tissue = assay: Haematoxylin-eosin staining; type: in vivo, nude mice; conditions: compound 2 1 and 2.5 mg/kg, 5-FU 10 mg/kg; vs control group
Procedure, shortened: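 Female Balb/c nude mice (8 weeks) bore HCT116 xenografts from 1×10^8 cells/mL, 0.1 ml in the right armpit, six per group. Dosing was i.p. in 5% DMSO/soybean oil at 5 ml/kg, starting at ~100 mm3, for 20 days, with vehicle controls. Tumours collected after sacrifice and stained with haematoxylin-eosin; nuclei blue, cytoplasm red.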

VEGF [1] = assay: Immunohistochemical detection of VEGF expression in tumour tissue; type: in vivo, nude mice; conditions: compound 2 1 and 2.5 mg/kg, 5-FU 10 mg/kg; p < 0.0001 vs control
VEGF [2] = assay: ELISA for the expression of VEGF in MGC-803 cells; type: cell-based, human; conditions: for Effect on the expression of VEGF: MGC-803, 0.1, 0.5, 1 µM, hypoxia or not
Procedure, shortened: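 The hypoxia arm used 100 µM CoCl2·6H2O (1% O2) and was run beside 21% O2 cultures. MGC-803 cells were exposed 24 h to test compound at 0.1, 0.5 or 1 µM, with a 0.1% DMSO blank and a positive control. Supernatants were spun at 1000 × g for 20 min at 4 °C, and VEGF was quantified by human VEGF ELISA kit.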

HCT-116 = assay: MTT antiproliferative assay, HCT-116; type: cell-based; conditions: Homo sapiens, HCT-116, 48 h, read-out: IC50 values, HCT-116, MTT, 48 h
MMP-9 = assay: ELISA for the expression of MMP-9 in MGC-803 cells; type: cell-based, human; conditions: for MMP-9 expression: control 18.6 ng/ml; for Effect on the expression of MMP-9: MGC-803, 0.1, 0.5, 1 µM
TNF-α = assay: ELISA detection of TNF-α in tumour mice; type: in vivo, nude mice; conditions: serum, compound 2 1 and 2.5 mg/kg, 5-FU 10 mg/kg, vs control
Procedure, shortened: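 HCT116 xenografts (1×10^8 cells/mL, 0.1 ml, right armpit) in 8-week-old female Balb/c nude mice, six per group. Test compound given i.p. in 5% DMSO/soybean oil (5 ml/kg) from ~100 mm3 tumours for 20 days. At sacrifice, serum held 2 h, spun 1000 × g for 20 min, stored −80 °C. TNF-α measured by mouse ELISA kit, six sera per group, triplicate wells.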

MGC-803 cells [3] = assay: Cell cycle analysis with flow cytometry; type: cell-based, human; conditions: for Cells in G1 phase: DMSO 64.36%; for Phase in which the cell cycle is blocked: MGC-803, 18 h; for Cells in S phase: DMSO 20.59%
HCT116 cancer cells = assay: In vivo anticancer effect in nude mice inoculated with HCT116 cells; set-up: species or system Balb/c nude mice; conditions: for Tumour weight / Tumour volume at the end of the administration: compound 2 2.5 and 1 mg/kg, 5-FU 10 mg/kg; for Tumour weight: p < 0.001 vs control; for Tumour volume at the end of the administration: p < 0.01 vs control; for Tumour growth inhibition rate: by tumour weight
Procedure, shortened: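 Female Balb/c nude mice, 8 weeks old, received 0.1 ml of 1 × 10^8/mL HCT116 cells in the right armpit, six mice per group. At about 100 mm3 tumour, dosing began: i.p., 5 ml/kg, once every two days, vehicle 5% DMSO in soybean oil, with a vehicle group and a 5-FU group. Body weight and tumour diameters were taken every 3 d, with volume = A×B²/2. Inhibition = (1 − mean treated/control tumour weight) × 100%.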

MGC-803 cells [4] = assay: Apoptosis assay with flow cytometry; type: cell-based, human; conditions: MGC-803, 18 h, highest value reached; blank control 8.2
[5] = Water solubility determination using HPLC; type: physicochemical; conditions: 37 °C, thermodynamic from solid
Procedure, shortened: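 […] were sonicated 10 min at 37 °C. After standing 1 h, the clear upper liquid was membrane-filtered and injected on HPLC. Water solubility was calculated from peak area using the regression equation.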

AGS = assay: MTT antiproliferative assay, AGS; type: cell-based; conditions: Homo sapiens, 48 h, read-out: IC50 values, AGS, MTT, 48 h
zebrafish embryos = assay: Zebrafish embryonic acute toxicity test; type: in vivo
Procedure, shortened: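 Normally developed embryos at 6 hpf were placed in 24-well plates, six per well, and exposed for three days to test compound at 0.1, 0.15, 0.2, 0.3 and 0.5 μM, with a 0.5% DMSO blank. Hatching (shell without membrane) and death (cardiac arrest) were scored every 24 h. Incubation rate = hatched/total embryos × 100%, and mortality = dead/total × 100%.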

## CC1=C(O)C(=O)C=C2C1=CC=C1[C@@]2(C)CC[C@@]2(C)[C@@H]3C[C@](C)(C(=O)OCCCO)CC[C@]3(C)CC[C@]12C [Compound 2, 3-Hydroxypropyl (2 R,4aS,6aS,12bR,14aS,14bR)-10-hydroxy-2,4a,6a,9,12b,14a-hexamethyl-11-oxo-1,2,3,4,4a,5,6,6a,11,12b,13,14,14a,14b-tetradecahydropicene-2-carboxylate]
Zebrafish larvae; zebrafish larvae, exposed for 72 h
  100% mortality concentration: 0.1 µM
Zebrafish larvae
  Concentrations causing acute toxicity in zebrafish larvae: higher than 0.1 μM
Tumour tissue
  Morphological changes in tumour tissue (HE): tumour tissue structure was seriously damaged and the cell necrosis was obvious
VEGF [1]
  VEGF expression in tumour tissue (immunohistochemistry): downregulated the VEGF expression significantly
VEGF [2]; CoCl2-induced hypoxia, 0.1 µM, control 568.1 pg/ml
  VEGF expression: 430.8 pg/mL
VEGF [2]; CoCl2-induced hypoxia, 0.5 µM, control 568.1 pg/ml
  VEGF expression: 397.5 pg/mL
VEGF [2]; CoCl2-induced hypoxia, 1 µM, control 568.1 pg/ml
  VEGF expression: 328.8 pg/mL
VEGF [2]
  Effect on the expression of VEGF: inhibited the expression of VEGF in a concentration-dependent manner
VEGF [2]; normal oxygen conditions, 0.1 µM, control 531.5 pg/ml
  VEGF expression: 514.1 pg/mL
VEGF [2]; normal oxygen conditions, 0.5 µM, control 531.5 pg/ml
  VEGF expression: 398.1 pg/mL
VEGF [2]; normal oxygen conditions, 1 µM, control 531.5 pg/ml
  VEGF expression: 352.1 pg/mL
HCT-116
  IC50: 320 to 390 nM
MMP-9; MGC-803, 0.5 µM
  MMP-9 expression: 10.04 ng/mL
MMP-9; MGC-803, 1 µM
  MMP-9 expression: 9.64 ng/mL
MMP-9
  Effect on the expression of MMP-9: inhibited the expression of MMP-9 in MGC-803 cells in a concentration-dependent manner
TNF-α
  TNF-α content of tumour mice: decreased the TNF-α content significantly in a dose-dependent manner
MGC-803 cells [3]; 1 µM, 18 h, MGC-803, DMSO 15.05%
  Cells in G2 phase: 37.01%
MGC-803 cells [3]; 1 µM, 18 h, MGC-803
  Cells in G1 phase: 44.77%
MGC-803 cells [3]
  Phase in which the cell cycle is blocked: G2 phase
HCT116 cancer cells; 1 mg/kg
  Body weight during the treatment period: no significant changes of body weight
HCT116 cancer cells; 2.5 mg/kg
  Body weight during the treatment period: downward trend
  Mental state of the mice: depressed
HCT116 cancer cells
  Tumour weight: significantly lower than that in the control group
  Tumour volume at the end of the administration: significantly smaller than that of the control
HCT116 cancer cells; high-dose 2.5 mg/kg intraperitoneally
  Tumour growth inhibition rate: 55.82%
HCT116 cancer cells; low-dose 1 mg/kg intraperitoneally
  Tumour growth inhibition rate: 50.83%
MGC-803 cells [4]
  Overall apoptosis rate (early apoptosis + late apoptosis): 13%
[5]
  solubility at 1 h: 11.8 µg/mL (≈ 23.2 µM)
AGS
  IC50: 330 nM
Zebrafish embryos; 0.1 μM
  Acute toxicity for zebrafish embryos: no acute toxicity
Zebrafish embryos; 0.15 μM
  Incubation (hatching) rate of zebrafish embryos: 25%
Zebrafish embryos; 0.2 μM
  Hatching of zebrafish eggs: no eggs hatched
Zebrafish embryos; 0.5 μM, on the first day
  Death rate of zebrafish embryos: 100%
Zebrafish embryos; 0.5 μM, on the fourth day
  Mortality of zebrafish embryos: 100%

## O=c1[nH]cc(F)c(=O)[nH]1 [5-FU, 5-fluorouracil, reference compound]
Tumour tissue
  Morphological changes in tumour tissue (HE): tumour tissue structure was seriously damaged and the cell necrosis was obvious
VEGF [1]
  VEGF expression in tumour tissue (immunohistochemistry): downregulated the VEGF expression significantly
TNF-α
  TNF-α content of tumour mice: increased the TNF-α content significantly
HCT116 cancer cells; 10 mg/kg intraperitoneally
  Tumour growth inhibition rate: 37.02%
HCT116 cancer cells
  Tumour weight: significantly lower than that in the control group
  Tumour volume at the end of the administration: significantly smaller than that of the control

## CC1=C(O)C(=O)C=C2C1=CC=C1[C@@]2(C)CC[C@@]2(C)[C@@H]3C[C@](C)(C(=O)O)CC[C@]3(C)CC[C@]12C [celastrol, Celastrol, reference compound]
Zebrafish larvae
  Concentrations causing acute toxicity in zebrafish larvae: higher than 0.1 μM
VEGF [2]
  Effect on the expression of VEGF: inhibited the expression of VEGF in a concentration-dependent manner
MMP-9
  Effect on the expression of MMP-9: inhibited the expression of MMP-9 in MGC-803 cells in a concentration-dependent manner
MGC-803 cells [3]; 0.1 µM, 18 h, MGC-803
  Cells in S phase: 19.18%
MGC-803 cells [3]; 1 µM, 18 h, MGC-803
  Cells in S phase: 29.41%
  Cells in G1 phase: 52.96%
MGC-803 cells [3]
  Phase in which the cell cycle is blocked: S phase
MGC-803 cells [4]
  Overall apoptosis rate (early apoptosis + late apoptosis): 9.8%
[5]
  solubility at 1 h: 6.2 µg/mL (≈ 13.8 µM)
Zebrafish embryos; 0.2 μM
  Death rate of zebrafish embryos: 50%
Zebrafish embryos; 0.3 or 0.5 μM
  Incubation (hatching) rate of zebrafish embryos: zero
Zebrafish embryos; exposure concentrations of 0.1, 0.15, and 0.2 μM
  Incubation (hatching) rate of zebrafish embryos: more than 75%

## CC1=C(O)C(=O)C=C2C1=CC=C1[C@@]2(C)CC[C@@]2(C)[C@@H]3C[C@](C)(C(=O)OCCCCO)CC[C@]3(C)CC[C@]12C [Compound 3, 4-Hydroxybutyl (2 R,4aS,6aS,12bR,14aS,14bR)-10-hydroxy-2,4a,6a,9,12b,14a-hexamethyl-11-oxo-1,2,3,4,4a,5,6,6a,11,12b,13,14,14a,14b-tetradecahydropicene-2-carboxylate]
HCT-116
  IC50: 320 to 390 nM
